Data set [1] deals with Homo sapiens. Nature of the data set: AUC (infinity) in human assessed as roflumilast N-oxide formation at 0.5 mg, po administered as single dose. Type of data set: ADME, organism-based. Also on record: dose 0.5 mg, route oral, time infinity. The note with it: in vivo.
A short description of data set [2]: Cmax in human at 0.5 mg, po administered as single dose. The note with it: in vivo. Further details: dose 0.5 mg, route oral. Type of data set: ADME, organism-based.
The species named for data set [3] is Homo sapiens. As to the kind of experiment: Inhibition of PDE4 in LPS-stimulated human whole blood assessed as decrease in leukotriene B4 level in plasma.
Data set [4] is described as follows: Fraction unbound in human plasma. Type of data set: ADME, cell-free. In a few lines:
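Plasma protein binding measured in human, Sprague–Dawley rat and Cynomolgus monkey plasma at 1, 10 and 30 μM compound. Reported as unbound fraction (%).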

The subject of data set [5] is Homo sapiens. As to the kind of experiment: Cmax in human assessed as roflumilast N-oxide formation at 0.5 mg, po administered as single dose. Type of data set: ADME, organism-based. Further details: dose 0.5 mg, route oral. The following applies: in vivo.
For data set [6], the species on record is Homo sapiens. As to the kind of experiment: Inhibition of PDE4 in human U937 cells assessed as [3H]cAMP hydrolysis at 1 uM relative to control. Type of data set: cell-based.
In data set [7] the test system is Rattus norvegicus. As to the kind of experiment: In vivo inhibition of P38 MAPKalpha in Lewis rat assessed as decrease in LPS-stimulated TNFalpha level in serum at 10 mg/kg, po pretreated for 1 hr followed by LPS addition measured after 1.5 hrs post dose relative to control. Type of data set: functional. In a few lines:
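Lewis rats, n = 8/group: females dosed orally at 10 mg/kg at −1, −3 or −5 h relative to LPS challenge, plus one male group dosed at −1 h. Male and female vehicle controls were given at −1 h. Serum TNFα was measured after LPS and compared with vehicle.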

Data set [8] in a line: AUC (infinity) in human at 0.5 mg, po administered as single dose. Type of data set: ADME, organism-based. Further details: dose 0.5 mg, time infinity, route oral. The following applies: in vivo.

For orientation: AUC means the area under the concentration-time curve, a measure of exposure. A word on the Cmax: it is the highest concentration seen after dosing. Usually inhibition stands for the percentage by which the read-out fell short of the control. The fraction unbound is free concentration divided by total concentration. High values mean weak binding, low ones extensive binding. The term inhibition in vivo denotes the share of the control response that was lost under treatment. What is called AUC(0-inf) is the area under the concentration-time curve extrapolated to infinity. Read a low AUC(0-inf) as less exposure.

Each structure is given as a SMILES string.

In the case of `O=C(Nc1c(Cl)cncc1Cl)c1ccc(OC(F)F)c(OCC2CC2)c1` [ROFLUMILAST], the AUC in data set [1] was found to be 0.8379 µM·h. Besides, the peak concentration (Cmax) in data set [2] amounted to 13.1 nM; in data set [5], 22.4 nM. Further, the inhibition result in data set [3] was “Dose-dependent effect”; in data set [6] it was 94%. This molecule also came in with a fraction unbound in data set [4] of 0.02. In data set [7], the inhibition in vivo at 10 mg/kg stood at 67%. Also, the AUC(0-inf) in data set [8] stood at 0.0868 µM·h.

The values above are taken from ChEMBL document CHEMBL4028848, “Discovery of N-{4-[5-(4-Fluorophenyl)-3-methyl-2-methylsulfanyl-3H-imidazol-4-yl]-pyridin-2-yl}-acetamide (CBS-3595), a Dual p38α MAPK/PDE-4 Inhibitor with Activity against TNFα-Related Diseases” (J Med Chem, 2017).
